Test results as given in ChEMBL document CHEMBL5136958, “The development of HEC-866 and its analogues for the treatment of idiopathic pulmonary fibrosis” (RSC Med Chem, 2021).
Activity calls are given as the source filed them. No cut-off for these calls is given here.

Experiments:
[1] = tested on: HFL1; assay: Antiproliferative activity against human HFL1 cells assessed as reduction in cell proliferation measured after 24 hrs by CCK-8 assay; format: functional, cell-based; conditions: HFL1, 24 h
How it was run: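 Human fetal lung fibroblasts (HFL-1); growth inhibition quantified with CCK-8; IC50 averaged from 3 experiments, each in duplicate.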

[2] = Half life in Sprague-Dawley rat model of bleomycin-induced pulmonary fibrosis at 2 mg/kg, iv by LC-MS/MS analysis; format: ADME, organism-based; conditions: in vivo
How it was run: (§1)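 Male Sprague-Dawley rats with induced pulmonary fibrosis; single i.v. (2.0 mg kg⁻¹) or p.o. (5.0 mg kg⁻¹) administration. Plasma samples stored at −70 °C; the supernatant was analysed by LC-MS/MS for PK parameters.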

[3] = AUClast in Sprague-Dawley rat model of bleomycin-induced pulmonary fibrosis at 2 mg/kg, iv by LC-MS/MS analysis; format: ADME, organism-based; design: time 0 - last, dose 2 mg/kg, route iv; conditions: in vivo; how it was run: as §1
[4] = AUC(infinity) in Sprague-Dawley rat model of bleomycin-induced pulmonary fibrosis at 2 mg/kg, iv by LC-MS/MS analysis; format: ADME, organism-based; design: time infinity, dose 2 mg/kg, route iv; conditions: in vivo; how it was run: as §1
[5] = Clearance in Sprague-Dawley rat model of bleomycin-induced pulmonary fibrosis at 2 mg/kg, iv by LC-MS/MS analysis; format: ADME, organism-based; conditions: in vivo; how it was run: as §1
[6] = Half life in Sprague-Dawley rat model of bleomycin-induced pulmonary fibrosis at 5 mg/kg, po by LC-MS/MS analysis; format: ADME, organism-based; conditions: in vivo; how it was run: as §1
[7] = AUClast in Sprague-Dawley rat model of bleomycin-induced pulmonary fibrosis at 5 mg/kg, po by LC-MS/MS analysis; format: ADME, organism-based; design: time 0 - last, dose 5 mg/kg, route po; conditions: in vivo; how it was run: as §1
[8] = AUC(infinity) in Sprague-Dawley rat model of bleomycin-induced pulmonary fibrosis at 5 mg/kg, po by LC-MS/MS analysis; format: ADME, organism-based; design: time infinity, dose 5 mg/kg, route po; conditions: in vivo; how it was run: as §1
[9] = Half life in Sprague-Dawley rat model of bleomycin-induced pulmonary fibrosis at 1 mg/kg, iv by LC-MS/MS analysis; format: ADME, organism-based; conditions: in vivo
[10] = AUClast in Sprague-Dawley rat model of bleomycin-induced pulmonary fibrosis at 1 mg/kg, iv by LC-MS/MS analysis; format: ADME, organism-based; design: time 0 - last, dose 1 mg/kg, route iv; conditions: in vivo
[11] = AUC(infinity) in Sprague-Dawley rat model of bleomycin-induced pulmonary fibrosis at 1 mg/kg, iv by LC-MS/MS analysis; format: ADME, organism-based; design: time infinity, dose 1 mg/kg, route iv; conditions: in vivo
[12] = Clearance in Sprague-Dawley rat model of bleomycin-induced pulmonary fibrosis at 1 mg/kg, iv by LC-MS/MS analysis; format: ADME, organism-based; conditions: in vivo
[13] = Tmax in Sprague-Dawley rat model of bleomycin-induced pulmonary fibrosis at 5 mg/kg, po by LC-MS/MS analysis; format: ADME, organism-based; conditions: in vivo
How it was run: (§2)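 Male Sprague-Dawley rats with induced pulmonary fibrosis were dosed 2.0 mg kg⁻¹ i.v. or 5.0 mg kg⁻¹ p.o. Plasma was stored at -70 °C, and the supernatant was analysed by LC-MS/MS.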

[14] = Cmax in Sprague-Dawley rat model of bleomycin-induced pulmonary fibrosis at 5 mg/kg, po by LC-MS/MS analysis; format: ADME, organism-based; design: dose 5 mg/kg, route po; conditions: in vivo; how it was run: as §1
[15] = Oral bioavailability in Sprague-Dawley rat model of bleomycin-induced pulmonary fibrosis at 5 mg/kg by LC-MS/MS analysis; format: ADME, organism-based; conditions: in vivo; how it was run: as §2
[16] = tested on: HFL1; assay: Antifibrotic activity in TGF-beta1-induced HFL1 cell injury assessed as alpha-SMA expression at 3 mM measured after 48 hrs by Western blot analysis (reference value: 100%); format: functional, Homo sapiens
How it was run: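 HFL-1 cells stimulated with TGF-β1; α-SMA protein detected by Western blot with anti-α-SMA antibody, normalised to tubulin; mean of n = 3.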

[17] = tested on: HFL1; assay: Antifibrotic activity in TGF-beta1-induced HFL1 cell injury assessed as down regulation of collagen 1 mRNA expression at 3 mM measured after 24 hrs by RT-PCR analysis; format: functional, cell-based; conditions: Homo sapiens
How it was run: (§3)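 TGF-β1-induced HFL-1 cells treated 24 h (test range 0.625–10 μM; comparator 3 mM); collagen 1 and collagen 3 mRNA measured by RT-PCR; mean of n = 3.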

[18] = tested on: HFL1; assay: Antifibrotic activity in TGF-beta1-induced HFL1 cell injury assessed as down regulation of collagen 3 mRNA expression at 3 mM measured after 24 hrs by RT-PCR analysis; format: functional, cell-based; conditions: Homo sapiens; how it was run: as §3
[19] = Cmax in Sprague-Dawley rat model of bleomycin-induced pulmonary fibrosis at 2 mg/kg, iv by LC-MS/MS analysis; format: ADME, organism-based; design: dose 2 mg/kg, route iv; conditions: in vivo; how it was run: as §1
[20] = Tmax in Sprague-Dawley rat model of bleomycin-induced pulmonary fibrosis at 10 mg/kg, po by LC-MS/MS analysis; format: ADME, organism-based; conditions: in vivo
[21] = Cmax in Sprague-Dawley rat model of bleomycin-induced pulmonary fibrosis at 10 mg/kg, po by LC-MS/MS analysis; format: ADME, organism-based; design: dose 10 mg/kg, route po; conditions: in vivo
[22] = Half life in Sprague-Dawley rat model of bleomycin-induced pulmonary fibrosis at 10 mg/kg, po by LC-MS/MS analysis; format: ADME, organism-based; conditions: in vivo
[23] = AUClast in Sprague-Dawley rat model of bleomycin-induced pulmonary fibrosis at 10 mg/kg, po by LC-MS/MS analysis; format: ADME, organism-based; design: time 0 - last, dose 10 mg/kg, route po; conditions: in vivo
[24] = AUC(infinity) in Sprague-Dawley rat model of bleomycin-induced pulmonary fibrosis at 10 mg/kg, po by LC-MS/MS analysis; format: ADME, organism-based; design: time infinity, dose 10 mg/kg, route po; conditions: in vivo
[25] = Oral bioavailability in Sprague-Dawley rat model of bleomycin-induced pulmonary fibrosis at 10 mg/kg by LC-MS/MS analysis; format: ADME, organism-based; conditions: in vivo
[26] = tested on: Rattus norvegicus; assay: Antifibrotic activity against bleomycin-induced pulmonary fibrosis in Sprague-Dawley rat assessed as reduction in lung histopathological changes at 100 mg/kg, po administered daily for 1 to 14 days starting from post bleomycin stimulation by H and E staining based assay; format: functional, organism-based; conditions: time 1-14 day
How it was run: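 Bleomycin-induced lung fibrosis in SD rats; oral dosing daily from day 1 for 14 days; saline for sham and bleomycin groups; comparator 100 mg kg⁻¹ d, test doses 2 and 6 mg kg⁻¹ d; lung pathology assessed by HE histology.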

Cc1cc(=O)n(-c2ccc(N3CCC(COc4cccc(F)c4)CC3)c(Cl)c2)c(C)n1
IC50 [1]: 50 µM | half-life [2]: 404 min | AUC(0-t) [3]: 1450 ng·h/mL | AUC(0-inf) [4]: 3260 ng·h/mL | clearance [5]: 10.8 mL/min/kg | half-life [6]: 316 min | AUC(0-t) [7]: 1550 ng·h/mL | AUC(0-inf) [8]: 3410 ng·h/mL

Cc1cc(=O)n(-c2ccc(N3CCOCC3)c(F)c2)c(C)n1
IC50 [1]: 6540 µM | half-life [6]: 258 min | AUC(0-t) [7]: 32600 ng·h/mL | AUC(0-inf) [8]: 33500 ng·h/mL | half-life [9]: 258 min | AUC(0-t) [10]: 7130 ng·h/mL | AUC(0-inf) [11]: 7290 ng·h/mL | clearance [12]: 1.67 mL/min/kg | Tmax [13]: 30 min | Cmax [14]: 4720 ng/mL | bioavailability [15]: 92%

Cc1cc(=O)n(-c2ccc(N3CCC(Cc4ccc5ccccc5c4)CC3)c(Cl)c2)c(C)n1
IC50 [1]: 90 µM

Cc1cc(=O)n(-c2ccc(N3CCC(Cc4ccccc4Cl)CC3)c(Cl)c2)c(C)n1
IC50 [1]: 70 µM

Cc1cc(=O)n(-c2ccc(N3CCC(Cc4ccc(F)cc4)CC3)c(F)c2)c(C)n1
IC50 [1]: 110 µM

Cc1cc(=O)n(-c2ccc(N3CCC(Cc4cc(F)c(F)c(F)c4)CC3)c(Cl)c2)c(C)n1
IC50 [1]: 60 µM | half-life [2]: 492 min | AUC(0-t) [3]: 2190 ng·h/mL | AUC(0-inf) [4]: 2400 ng·h/mL | clearance [5]: 13.8 mL/min/kg | half-life [6]: 505 min | AUC(0-t) [7]: 5690 ng·h/mL | AUC(0-inf) [8]: 6360 ng·h/mL

Cc1ccc(=O)n(-c2ccccc2)c1 [PIRFENIDONE]
Activity [16]: 83.71% | IC50 [1]: 9150 µM | half-life [2]: 24 min | AUC(0-t) [3]: 649 ng·h/mL | AUC(0-inf) [4]: 650 ng·h/mL | clearance [5]: 53.3 mL/min/kg | Activity [17]: Active | Activity [18]: Active | Cmax [19]: 1010 ng/mL | Tmax [20]: 18 min | Cmax [21]: 5070 ng/mL | half-life [22]: 24 min | AUC(0-t) [23]: 3460 ng·h/mL | AUC(0-inf) [24]: 3460 ng·h/mL | bioavailability [25]: 107% | Activity [26]: Active

Cc1cc(=O)n(-c2ccc(N3CCC(Cc4cccc(F)c4)CC3)nc2)c(C)n1
IC50 [1]: 130 µM

Cc1cc(=O)n(-c2ccc(N3CCC(Cc4cccc(C(F)(F)F)c4)CC3)c(Cl)c2)c(C)n1
IC50 [1]: 60 µM | half-life [2]: 812 min | AUC(0-t) [3]: 2460 ng·h/mL | AUC(0-inf) [4]: 3220 ng·h/mL | clearance [5]: 10.3 mL/min/kg | half-life [6]: 710 min | AUC(0-t) [7]: 5180 ng·h/mL | AUC(0-inf) [8]: 7080 ng·h/mL

Cc1cc(=O)n(-c2ccc(N3CCC(Cc4ccccc4-c4ccccc4)CC3)c(Cl)c2)c(C)n1
IC50 [1]: 70 µM

Cc1cc(=O)n(-c2ccc(N3CCC(Oc4cccc(F)c4)CC3)c(F)c2)c(C)n1
IC50 [1]: 110 µM

Cc1cc(=O)n(-c2cnc(N3CCC(Cc4cccc(F)c4)CC3)c(Cl)c2)c(C)n1
IC50 [1]: 60 µM

C=CCc1ccccc1OC1CCN(c2ccc(-n3c(C)nc(C)cc3=O)cc2Cl)CC1
IC50 [1]: 70 µM

Cc1cc(=O)n(-c2cnc(N3CCC(Oc4cccc(F)c4)CC3)c(Cl)c2)c(C)n1
IC50 [1]: 70 µM

Cc1cc(=O)n(-c2ccc(N3CCC(Cc4cccc5ccccc45)CC3)c(F)c2)c(C)n1
IC50 [1]: 60 µM | half-life [2]: 316 min | AUC(0-t) [3]: 1110 ng·h/mL | AUC(0-inf) [4]: 1130 ng·h/mL | clearance [5]: 29.8 mL/min/kg | half-life [6]: 313 min | AUC(0-t) [7]: 1560 ng·h/mL | AUC(0-inf) [8]: 1600 ng·h/mL

Cc1cc(=O)n(-c2ccc(N3CCC(Cc4cccc(F)c4)CC3)c(Cl)c2)c(C)n1
IC50 [1]: 60 µM

Cc1cccc(CC2CCN(c3ccc(-n4c(C)nc(C)cc4=O)cc3F)CC2)c1
IC50 [1]: 100 µM

Cc1cc(=O)n(-c2ccc(N3CCC(Nc4cccc(C(F)(F)F)c4)CC3)c(Cl)c2)c(C)n1
IC50 [1]: 60 µM

Cc1cc(=O)n(-c2ccc(N3CCC(Cc4cccc(Cl)c4)CC3)c(Cl)c2)c(C)n1
IC50 [1]: 50 µM | half-life [2]: 652 min | AUC(0-t) [3]: 898 ng·h/mL | AUC(0-inf) [4]: 1060 ng·h/mL | clearance [5]: 15.8 mL/min/kg | half-life [6]: 576 min | AUC(0-t) [7]: 1750 ng·h/mL | AUC(0-inf) [8]: 2030 ng·h/mL

Cc1cc(=O)n(-c2ccc(N3CCC(Cc4cccc5cccnc45)CC3)c(Cl)c2)c(C)n1
IC50 [1]: 120 µM

Cc1cc(=O)n(-c2ccc(N3CCC(Cc4cccc(F)c4)CC3)cn2)c(C)n1
IC50 [1]: 130 µM
